The record followed here is PubChem BioAssay.

The nature of assay [1]: inhibitors of TNFa-induced NFkB p65 translocation, primary screen, imaging, HUVEC, MLSMR starter and 10KST1 sets (AID 438;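 active = inhibition above 20% together with a positive visual image hit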;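 note: compound added about 3h40 before a 20 min TNFalpha stimulation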;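 for inhibition: signal is the nuclear over cytoplasmic p65 intensity ratio per well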). The following applies: HUVEC TNFa-induced p65 nuclear translocation; cell count: measured here: nuclei count (cytotoxicity indicator), at 2.08 µM; inhibition: at 2 µM, stronger effect = higher value, 0% TNFa-plus-vehicle, 100% no-TNFa wells.
Assay [2] is described as follows: inhibitors of E-selectin induction by TNFa, primary screen, imaging, HUVEC, immunofluorescence, MLSMR starter and 10KST1 sets (AID 487).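 For inhibition: signal is fraction of cell area covered by stained E-selectin grains.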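 For nuclei count: 100% = median nuclei count of all wells on the same plate.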 The following applies: HUVEC TNFalpha-induced E-selectin immunofluorescence imaging, at 2 µM; inhibition: stronger effect = higher value; nuclei count: measured here: cell number, toxicity.
Assay [3] in a line: DUSP6 inhibitors restoring Erk phosphorylation by chemical complementation, primary imaging in DUSP6-transfected HeLa (AID 609;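 active = compounds giving at least 50% inhibition in the cell-based MKP-3 phosphatase rescue imaging test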;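 for inhibition: phospho-Erk level distribution per well compared with pooled transfected vehicle control wells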). The settings on record: HeLa MKP-3 transfected, phospho-Erk imaging KS statistic, at 10 µM, cells stimulated with TPA for 15 min.
Assay [4] addresses Dual specificity protein phosphatase 6 (Homo sapiens) (UniProt Q16828). The assay is described as above. The following applies: HeLa MKP-3 transfected, phospho-Erk imaging KS statistic; at 10 µM; stronger effect = higher value; cells stimulated with TPA for 15 min.
Assay [5] addresses Voltage-gated potassium channel subunit beta-2 (Rattus norvegicus) (UniProt P62483). Briefly: KvBeta enzyme negative modulators, primary screen, biochemical, NADPH fluorescence (AID 622;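 active = fluorescence slope higher than the sample average by over 3 SD, cut at about -0.22 in these data, passing the limit was not always enough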;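 note: slope of raw intensity against log time taken from 70 to 1610 s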). The following applies: recombinant KvBeta, 4-cyanobenzaldehyde reduction, at 10 µM, stronger effect = higher value.
The target is the same in assay [6]. Briefly: KvBeta positive modulators, primary screen, biochemical, NADPH fluorescence (AID 623;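 active = NADPH fluorescence slope more negative than the mean of all samples by about 3 SD, 99.7% confidence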;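 note: fluorescence intensity change per second fitted from 20 to 320 s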). The settings on record: Recombinant KvBeta, NADPH fluorescence decrease slope, 10 min; at 10 µM; stronger effect = lower value.
The target in assay [7] is Alpha-2C adrenergic receptor (Homo sapiens) (UniProt P18825). Nature of the assay: modulators of alpha2C/GIRK thallium flux, primary screen, cell-based, HEK293 alpha2C/GIRK1/2 (AID 624;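 active = fluorescence slope after compound addition differing from the mean of all screened samples at 99.7% confidence, in either direction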;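 note: slope of fluorescence ratio to pre-addition baseline per second over 15 to 24 s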). The following applies: thallium flux BTC fluorescence, at 10 µM, actives lie on both sides.
Alpha-2C adrenergic receptor (Homo sapiens), sequence (P18825 whole entry, looked up): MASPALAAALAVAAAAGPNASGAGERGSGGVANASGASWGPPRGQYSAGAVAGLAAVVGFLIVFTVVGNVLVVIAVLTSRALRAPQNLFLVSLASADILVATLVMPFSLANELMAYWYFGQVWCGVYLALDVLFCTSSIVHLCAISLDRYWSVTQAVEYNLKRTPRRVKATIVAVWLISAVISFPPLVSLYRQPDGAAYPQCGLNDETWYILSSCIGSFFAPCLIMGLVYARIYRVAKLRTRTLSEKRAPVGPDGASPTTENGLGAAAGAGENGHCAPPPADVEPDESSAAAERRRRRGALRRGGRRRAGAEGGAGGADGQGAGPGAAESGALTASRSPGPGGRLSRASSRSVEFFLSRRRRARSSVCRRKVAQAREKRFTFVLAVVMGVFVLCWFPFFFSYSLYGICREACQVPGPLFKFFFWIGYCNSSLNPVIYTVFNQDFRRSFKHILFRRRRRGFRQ
The nature of assay [8]: inhibitors of larval lipid processing in zebrafish, primary screen, whole organism, PED6 fluorescence, gall bladder and intestine (AID 686;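 active = a full or partial loss of lipid-probe fluorescence in the fish gall bladder, intestine or both, judged by eye; inactive = no fluorescence loss, or compound toxic to the fish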;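 note: larvae 5 to 7 days old with five fish per well; signal comes from phospholipase A2 cleavage of quenched PED6 carried via bile; overnight exposure to compound and PED6 before scoring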). The settings on record: Zebrafish larvae PED6 lipid processing, fluorescence scoring; screened at 20 µM (by protocol). A digest of the protocol:
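Test system – live zebrafish larvae aged 5-7 days, whole organism · Buffer or medium – E3 fish medium · Reagent – quenched phospholipase substrate PED6, 100 nM final, ingested by larvae · Doses – 20 µM single dose · Incubation – overnight compound and PED6 incubation · Technique – visual fluorescence microscopy scoring of gall bladder, gut · Read-out basis – visual per-well fluorescence inhibition score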

Assay [9] can be described thus: inhibitors of Chlamydomonas gravitaxis, primary screen, whole organism, Chlamydomonas reinhardtii, WT vs cilia-less mutant, absorbance, 96-well (AID 463189;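 active = inhibition at or above 50% relative to wild type and mutant plate controls; inactive = inhibition below 50%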;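 note: 0% = wild type cc124 cells in DMSO and 100% = ciliumless bld1 mutant cells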). The settings on record: OD600 absorbance, 2 days, at 10 µM, stronger effect = higher value.
The mark [10] stands for this setting: measured here: cell density z-score.
[11] abbreviates: measured here: nuclear c-Myc green intensity z-score.
Setting [12] is: measured here: nuclear pErk red intensity z-score, stronger effect = higher value.

Calls of active or inactive are those of the source.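 Rule for the calls, unless noted: active = visually confirmed hit in the image check and inhibition above 20%; inconclusive = visually confirmed hit but inhibition not above 20%; inactive = no visual hit in the image check.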

Dual specificity protein phosphatase 6 (Homo sapiens), sequence (Q16828 whole entry, looked up): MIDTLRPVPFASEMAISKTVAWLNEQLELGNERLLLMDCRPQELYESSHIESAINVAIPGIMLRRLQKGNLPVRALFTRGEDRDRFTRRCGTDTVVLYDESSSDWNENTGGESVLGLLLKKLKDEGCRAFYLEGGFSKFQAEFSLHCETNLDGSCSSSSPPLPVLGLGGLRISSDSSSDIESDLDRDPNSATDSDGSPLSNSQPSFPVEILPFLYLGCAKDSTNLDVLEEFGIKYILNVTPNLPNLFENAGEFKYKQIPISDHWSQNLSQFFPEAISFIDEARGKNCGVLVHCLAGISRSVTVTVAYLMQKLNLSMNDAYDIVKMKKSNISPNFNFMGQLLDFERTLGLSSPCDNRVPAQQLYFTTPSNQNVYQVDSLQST
Voltage-gated potassium channel subunit beta-2 (Rattus norvegicus), sequence (P62483 whole entry, looked up): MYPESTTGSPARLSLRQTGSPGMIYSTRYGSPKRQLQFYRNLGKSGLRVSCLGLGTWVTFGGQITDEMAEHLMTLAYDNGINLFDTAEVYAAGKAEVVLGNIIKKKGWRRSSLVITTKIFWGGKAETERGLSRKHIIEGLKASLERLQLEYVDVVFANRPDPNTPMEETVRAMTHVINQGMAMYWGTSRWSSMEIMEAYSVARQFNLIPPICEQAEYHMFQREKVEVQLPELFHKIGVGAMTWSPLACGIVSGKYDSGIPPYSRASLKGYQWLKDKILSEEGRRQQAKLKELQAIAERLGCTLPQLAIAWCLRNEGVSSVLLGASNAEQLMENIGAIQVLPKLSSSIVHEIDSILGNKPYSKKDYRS

Turning to `Cc1ccc(C(=O)C2=C(O)C(=O)N(c3ncccn3)C2c2ccc(Cl)cc2)o1` (stereo not drawn), the cell count in assay [1] was found to be 371. The inhibition was -10.1% (inactive) in assay [1], 14.5% (inactive) in assay [2], 7.83% (inactive) in assay [4] and 5.76% (inactive) in assay [9]. In [2], this compound yielded a nuclei count of 94.4%. In addition, the z-score is -1.13 in assay [3] (setting [10]), -0.679 in assay [3] (setting [11]) and 0.195 in assay [3] (setting [12]). In addition, the fluorescence slope in assay [5] is -0.331 (inactive). Also, the NADPH fluorescence slope in assay [6] is -1.3e-05 (inactive). Further, the slope in assay [7] was 0.00456 (inactive). Moreover, the compound was called inactive in [8].

Take `CC(=O)N1CC=C2C(C#N)=C(N)C(C#N)(C#N)[C@H](c3ccoc3)[C@H]2C1`: the cell count in [1] was found to be 364. The inhibition is -12.2% (inactive) in assay [1], -63% (inactive) in assay [2], -4.7% (inactive) in [4] and -0.734% (inactive) in [9]. Besides, the nuclei count in assay [2] worked out at 90.4%. Further, the results for the z-score in [3] (setting [10]), in [3] (setting [11]) and in assay [3] (setting [12]) were 0.865, 0.398 and -2.11, respectively. The fluorescence slope in assay [5] is -0.371 (inactive). The NADPH fluorescence slope in [6] was 7.7e-06 (inactive). The slope in assay [7] is 0.00495 (inactive). The compound was called inactive in assay [8].

On to `O=C(CCN1CCCCC1)Nc1cccc(Cl)c1`, for which the cell count in [1] was determined as 336. For the same compound, the inhibition was -14.7% (inactive) in assay [1], -49.9% (inactive) in [2], -3.5% (inactive) in [4] and -5.09% (inactive) in [9]. The same compound gave a nuclei count in assay [2] of 138%. Further, the z-score in assay [3] (setting [10]) is -1.72; in assay [3] (setting [11]), 0.965; in assay [3] (setting [12]) it was 0.516. In assay [5], the fluorescence slope is -0.42 (inactive). Also, the NADPH fluorescence slope in [6] was -0.000129 (inactive). Moreover, the slope in assay [7] is 0.0069 (inactive). Besides, the compound was called inactive in assay [8].

Consider `CC(=O)C(=[N+]=[N-])C(=O)NCc1ccccc1`, for which the cell count in assay [1] came to 474. Besides, the inhibition in assay [1] was -11.6% (inactive); in assay [2] it was -71.5% (inactive); in assay [4], 5.95% (inactive); in [9], 24.1% (inactive). This compound also returned a nuclei count in assay [2] of 95.4%. Moreover, the z-score was 0.378 in assay [3] (setting [10]), -1.15 in [3] (setting [11]) and 0.485 in assay [3] (setting [12]). Further, in assay [5], the fluorescence slope was -0.518 (inactive). Further, the NADPH fluorescence slope in assay [6] was -4e-05 (inactive). For the same compound, the slope in [7] was 0.00636 (inactive). Further, the result in [8] was inactive.

Regarding `CC12CCC(C(=O)NCCCN3CCOCC3)(OC1=O)C2(C)C` (stereo not drawn), the cell count in assay [1] stood at 297. In addition, the inhibition is 5.1% (inactive) in assay [1], 12.1% (inactive) in [2], 8.76% (inactive) in assay [4] and -10.2% (inactive) in [9]. The nuclei count in [2] was 126%. Besides, the z-score in assay [3] (setting [10]) amounted to 0.486; in [3] (setting [11]), 0.456; in [3] (setting [12]), 1.46. In addition, the fluorescence slope in [5] was -0.425 (inactive). Besides, in assay [6], the NADPH fluorescence slope was -0.000122 (inactive). Further, the slope in assay [7] was 0.0052 (inactive).

`CCc1nc(SCc2cccnc2)c(C#N)cc1C`: the cell count in assay [1] came out at 594. In addition, the inhibition in [1] is -3.5% (inactive); in [2], -81.5% (inactive); in assay [4], 2.46% (inactive); in [9], 50.3% (active). The compound further registered a nuclei count in assay [2] of 176%. Moreover, the z-score in assay [3] (setting [10]) was 0.241; in assay [3] (setting [11]), -0.223; in assay [3] (setting [12]) it was -1.08. The fluorescence slope in assay [5] was -0.341 (inactive). Also, the NADPH fluorescence slope in assay [6] is 8.2e-06 (inactive). The slope in [7] is 0.00538 (inactive). For the same compound, in assay [8], the compound was called inactive.

Regarding `Clc1ccc(-c2cn3c(n2)CCC3)cc1`, the cell count in [1] was determined as 567. The inhibition in assay [1] was -16.9% (inactive); in assay [2], 0.7% (inactive); in [4], -6.86% (inactive); in [9] it was 3.42% (inactive). Moreover, in assay [2], the nuclei count worked out at 171%. The z-score was -1.6 in assay [3] (setting [10]), 1.21 in assay [3] (setting [11]) and 1.33 in assay [3] (setting [12]). For the same compound, the fluorescence slope in assay [5] was -0.504 (inactive). Further, the NADPH fluorescence slope in assay [6] is -9.3e-05 (inactive). Also, the slope in [7] is 0.00501 (inactive). The outcome in assay [8] was inactive.

With `CC(=O)N1CCN(c2nc(CC(C)C)c3c(c2C#N)CCC3)CC1`, the cell count in assay [1] stood at 524. Further, the inhibition in assay [1] was 0.5% (inactive); in assay [2] it was -100% (inactive); in assay [4], 5.26% (inactive); in assay [9] it was -18% (inactive). The same compound gave a nuclei count in [2] of 145%. The z-score is -0.27 in [3] (setting [10]), -0.142 in [3] (setting [11]) and -0.203 in assay [3] (setting [12]). Besides, the fluorescence slope in [5] is -0.477 (inactive). The NADPH fluorescence slope in assay [6] is -4.8e-05 (inactive). For the same compound, in assay [7], the slope was 0.00485 (inactive). Besides, the outcome in [8] was inactive.

For `COc1ccc(-n2c(=O)c3c4c(sc3n3c(C)nnc23)CC(C)CC4)cc1` (stereo not drawn), the cell count in assay [1] came to 617. Moreover, the inhibition in assay [1] is 3.9% (inactive); in assay [2], 15.9% (inactive); in [4] it was -0.608% (inactive); in assay [9], 53.4% (active). The nuclei count in [2] is 162%. In addition, the figures for the z-score in assay [3] (setting [10]), in [3] (setting [11]) and in assay [3] (setting [12]) were -1.05, 0.383 and -0.315, respectively. Moreover, the fluorescence slope in [5] was -0.324 (inactive). Further, the NADPH fluorescence slope in assay [6] was 8.8e-06 (inactive). The slope in assay [7] was 0.00514 (inactive). Moreover, in assay [8], the call was inactive.

For the compound `CC1(C)CC(N(Cc2ccco2)C(=O)Cc2ccccc2)CCO1` (stereo not drawn), the cell count in assay [1] worked out at 535. Moreover, the inhibition in assay [1] is 12.5% (inactive); in assay [2], -104% (inactive); in assay [4], 3.5% (inactive); in [9], 6.62% (inactive). This compound also had a nuclei count in assay [2] of 145%. For the same compound, the figures for the z-score in assay [3] (setting [10]), in assay [3] (setting [11]) and in [3] (setting [12]) were -0.358, 2.8 and -0.796, respectively. In addition, the fluorescence slope in assay [5] was -0.485 (inactive). Moreover, the NADPH fluorescence slope in assay [6] was -3.2e-05 (inactive). Moreover, the slope in assay [7] was 0.00539 (inactive). In addition, the outcome in assay [8] was inactive.

For `Nc1[nH]nc2nc(NCc3ccccc3)c3c(c12)CCN(Cc1ccccc1)C3`, in assay [1], the cell count worked out at 638. Also, the inhibition in assay [1] is -12.3% (inactive); in assay [2], 20% (inactive); in [4], 15.1% (inactive); in assay [9] it was 6.13% (inactive). For the same compound, in assay [2], the nuclei count was determined as 190%. Besides, the z-score is 1.59 in assay [3] (setting [10]), -1.42 in [3] (setting [11]) and -0.833 in assay [3] (setting [12]). Moreover, the fluorescence slope in [5] was -0.502 (inactive). In addition, the NADPH fluorescence slope in [6] is -6.3e-05 (inactive). The slope in [7] was 0.00406 (inactive). In addition, the outcome in assay [8] was inactive.

As to `O=C(NCCOCCOCCNC(=O)c1cccnc1)c1cccnc1`, in [1], the cell count is 490. Besides, the inhibition in [1] is 0.8% (inactive); in [2] it was -165% (inactive); in assay [4] it was 34.8% (inactive); in assay [9] it was -5.31% (inactive). In assay [2], this compound came in with a nuclei count of 151%. Also, the z-score was -2.67 in assay [3] (setting [10]), -0.0249 in [3] (setting [11]) and -0.654 in assay [3] (setting [12]). Besides, the fluorescence slope in assay [5] is -0.514 (inactive). Besides, the NADPH fluorescence slope in assay [6] was -7.5e-05 (inactive). The slope in assay [7] was 0.00454 (inactive). Moreover, in assay [8], the compound was classed as inactive.

Regarding `CC(C)OC(=O)c1nn2c(C(F)(F)F)cc(-c3ccc(Br)o3)nc2c1Br`, the cell count in assay [1] was 519. For the same compound, the inhibition is -4.9% (inactive) in [1], 5.6% (inactive) in assay [2], -9.7% (inactive) in assay [4] and 18.5% (inactive) in assay [9]. This compound displayed a nuclei count in assay [2] of 127%. For the same compound, the figures for the z-score in [3] (setting [10]), in assay [3] (setting [11]) and in [3] (setting [12]) were -1.28, -0.277 and 1.66, respectively. Also, in [5], the fluorescence slope is -0.29 (inactive). The NADPH fluorescence slope in assay [6] is -4.3e-06 (inactive). Further, the slope in assay [7] is 0.00144 (inactive). The call in [8] was inactive.
